What all share (assay type): cell-based
Data set [1] is described as follows: In-vitro cytotoxicity assay. The note with it: African green monkey, VERO cells (mammalian kidney fibroblasts, ATCC). In short, it runs like this: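 VERO cells were seeded at 25,000 cells/well and incubated for 24 h. Test compound was added at a range of concentrations and incubated a further 48 h. Viable cells were quantified by a modified Neutral Red uptake method. Doxorubicin was the positive control and DMSO the negative control. IC₅₀ was derived from dose-response curves.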

The test system of data set [2] is chloroquine resistant (W2, Indo China) strain of Plasmodium falciparum. Nature of the data set: Antimalarial assay. As to conditions: W2, 72 h, read-out: antimalarial activity IC50. In short, it runs like this:
(§1)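 Test compound was dissolved in DMSO (2 mg/ml stock) and serially diluted. It was then added to P. falciparum culture (2% parasitemia, 2% hematocrit) in RPMI 1640 with 10% human serum and 60 μg/mL amikacin. Plates were held under 90% N₂/5% O₂/5% CO₂ at 37 °C for 72 hours. Parasite LDH was assayed with Malstat reagent for 30 min, then NBT/PES for 1 h in the dark. The reaction was stopped with 5% acetic acid and read at 650 nm. Chloroquine and artemisinin were positive controls and DMSO (0.25%) the negative control. IC₅₀ came from percent growth versus concentration curves.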

Data set [3] relates to Leishmania donovani promastigotes. Briefly: Antileishmanial assay. As to conditions: 72 h; for IC50: read-out: antileishmanial activity IC50; for IC90: read-out: antileishmanial activity IC90. In short, it runs like this: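 Leishmania donovani promastigote or axenic amastigote cultures at 2 × 10⁶ cells/ml were exposed to test compound and incubated at 26 °C for 72 hours. Growth was read by AlamarBlue. Pentamidine and amphotericin B served as positive controls. IC₅₀ and IC₉₀ were computed from dose-response curves.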

Data set [4] deals with chloroquine sensitive (D6, Sierra Leone) strain of Plasmodium falciparum. Nature of the data set: Antimalarial assay. The note with it: D6, 72 h, read-out: antimalarial activity IC50. In short, it runs like this: as §1

≈ marks a conversion by molar mass, not a printed value.

For `O=C1CC(O)C2c3c(ccc(O)c31)-c1ccc(O)c3c1C2(O)C(O)CC3=O` (stereo not shown) [Compound 2, 3,6,6a,7,10-pentahydroxy-4,9-dioxo-4,5,6,6a,6b,7,8,9-octahydroperylene], the IC50 (usually the point on the concentration scale where inhibition reaches its midpoint) at 48 h in data set [1] is 3.59 µg/mL (≈ 9.75 µM). For the same compound, the IC50 in data set [2] is 3.65 µg/mL (≈ 9.91 µM); in data set [3], 4.4 µg/mL (≈ 11.9 µM); in data set [4], 4.24 µg/mL (≈ 11.5 µM). The IC90 (as a rule, the concentration at which the effect reaches the 90% level) in data set [3] stood at 9.54 µg/mL (≈ 25.9 µM).
With `O=C1CC(O)C2(O)c3c(ccc(O)c31)-c1ccc(O)c3c1C2C1OC1C3O` (stereo not shown) [Compound 1, 3,6,6a,9,10-pentahydroxy-7,8-epoxy-4-oxo-4,5,6,6a,6b,7,8,9-octahydroperylene], in data set [3], the IC50 came to 2.55 µg/mL (≈ 6.92 µM) and the IC90 came to 8.28 µg/mL (≈ 22.5 µM).

These data come from publication PMC6304448 (Heliyon, 2018).
